Screens deposited in PubChem BioAssay by several laboratories.
An excerpt weighted towards active compounds, which were near 3.9% of everything screened.
HSF1 inhib = HSF1 inhibitors in luciferase reporter cells, primary screen, cell-based, NIH3T3, luminescence | NIH3T3-HGL HSE-luciferase, MG132-induced, luminescence 8 h; active compounds read low | activity change, negative = inhibition, % at 7.5 µM (by protocol) | actives 0.77% (n = 300,000);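 active = more than half of replicate wells show activity change below -50%, luminescence cut by over half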;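 note: luciferase reports HSF-1 transcriptional activity via heat shock element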
HSP90 refold inh = HSP90 inhibitors, primary screen, cell lysate, luminescence | Heat shock protein HSP 90 (rabbit reticulocyte lysate; luciferase refolding) | Rabbit reticulocyte lysate, luciferase refolding luminescence, 3 h | inhibition, % at 5.6 µM | actives 0.91% (n = 290,000);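 active = inhibition above the screen-wide mean plus 3 SD, computed separately per campaign, cut at about 16% in these data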;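 note: inhibitors lower the luminescence because luciferase stays unfolded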
DNA FID counter = compounds displacing fluorescent DNA intercalator, primary screen, artefact control for HCV NS3 helicase inhibitor project, biochemical, FID fluorescence; DNA fluorescent intercalator displacement; inhibition, % at 7.9 µM; actives 0.17% (n = 290,000); in the data active = inhibition above about 37%;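 note: higher means more ethidium bromide displaced from hairpin DNA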
core dimer inh = inhibitors of HCV core protein dimerization, primary screen, biochemical, TR-FRET, high-throughput; actives 0.33% (n = 300,000); TR-FRET GST/Flag-core106 dimerization, 1536-well; inhibition, % at 5 µM;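 active = inhibition above the mean of all tested compounds plus 3 SD, set per screening campaign, cut at about 45% in these data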
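Material: Tagged HCV core106 pair (GST and Flag) | Amount: GST-core106 13.5 nM, Flag-core106 17 nM | Medium: KF-containing HEPES buffer, pH 7.45, DTT, CHAPS, BSA | Reagent: Eu donor and XL665 acceptor anti-tag antibodies | Schedule: 4 h at 22.5 °C | Technique: Time-resolved FRET, ex 340 nm, em 617 and 671 nm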
HSF-1 act = HSF-1 activators, primary screen, NIH3T3-HGL cells, MG132 stress, luminescence, single point; NIH3T3-HGL HSF-1 luciferase reporter, 8 h; 100% = twice DMSO control signal; activation, % at 9 µM; actives 1.7% (n = 300,000); AID 504408, 2011;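 active = mean replicate activation of at least 50% with a set share of replicates each reaching 50%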
NS3 helicase inh = inhibitors of HCV NS3 helicase, primary screen, biochemical, Cy5 molecular beacon fluorescence; NS3 helicase DNA unwinding; Hepatitis C virus NS3 helicase; actives 0.56% (n = 290,000); inhibition, % at 10.9 µM; AID 1800, 2009;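 active = inhibition above the mean of all tested compounds plus 3 SD, set per campaign, cut at about 35% in these data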
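Control set: DMSO versus 110 µM thioflavine S; Material: NS3 helicase fragment of HCV; Measured by: Cy5 fluorescence at 0 and 60 min, beacon hairpin quenching; Read-out basis: percent inhibition from t60/t0 fluorescence ratio; Times: reaction time 60 min, 25 °C; Repeats: single replicate; Compound dosing: single dose, 10.9 µM nominal final, DMSO 0.8% final.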
HSP90 inh confirm = HSP90 inhibitors, confirmation, cell lysate, luminescence. shares compounds with HSP90 refold inh. rabbit reticulocyte lysate, luciferase refolding luminescence, 3 h. inhibition, % at 5.9 µM. actives 64% (n = 2,300). AID 1846, 2009; in the data active = inhibition above about 18%
luciferase ctr = firefly luciferase inhibitors, HSP90 counter-screen, confirmation, artefact control for HSP90 inhibitor project, biochemical, luminescence, triplicate. inhibition, % at 5.9 µM. purified native firefly luciferase. AID 1847, 2009. shares compounds with HSP90 refold inh. actives 48% (n = 2,300);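 active = inhibition above the mean inhibition of all tested sample wells plus 3 SD, cut at about 10% in these data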
Target sequence (P08659 whole entry, looked up): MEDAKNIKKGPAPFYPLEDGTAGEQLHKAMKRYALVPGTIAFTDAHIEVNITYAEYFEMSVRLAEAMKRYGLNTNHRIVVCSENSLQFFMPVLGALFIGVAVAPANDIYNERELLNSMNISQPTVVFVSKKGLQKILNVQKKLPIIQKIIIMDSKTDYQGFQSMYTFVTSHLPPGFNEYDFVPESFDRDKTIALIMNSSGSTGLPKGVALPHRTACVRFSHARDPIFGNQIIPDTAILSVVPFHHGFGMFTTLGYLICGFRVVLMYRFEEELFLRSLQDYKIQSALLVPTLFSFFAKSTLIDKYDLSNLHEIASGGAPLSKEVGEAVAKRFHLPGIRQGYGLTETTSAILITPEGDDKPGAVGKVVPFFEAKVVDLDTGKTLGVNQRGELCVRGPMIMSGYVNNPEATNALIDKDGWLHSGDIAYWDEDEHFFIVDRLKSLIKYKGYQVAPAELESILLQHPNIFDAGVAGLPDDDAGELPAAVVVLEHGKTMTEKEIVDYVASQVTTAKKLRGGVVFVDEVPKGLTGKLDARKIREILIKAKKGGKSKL
A number is an active result; n = inactive; x = no result shown.

SMILES | HSF1 inhib | HSP90 refold inh | DNA FID counter | core dimer inh | HSF-1 act | NS3 helicase inh | HSP90 inh confirm | luciferase ctr
N#CCCn1cc(C(=O)Nc2ccc(F)cc2)c(-c2ccc([N+](=O)[O-])cc2)n1 | n | n | n | n | n | n | x | x
Cc1ccc(CN2CCCN(Cc3ccc(C)cc3)S2(=O)=O)cc1 | n | 18.0 | n | n | n | n | n | n
CN(C)C(=O)Oc1cccc(-c2cn3cc(Cl)ccc3n2)c1 | n | n | n | n | n | n | x | x
CCCCCCOc1ccc(CN2CCN(CC)CC2)cc1 | x | 29.5 | n | n | x | n | 24.8 | n
Nc1cc(Cl)c2nonc2c1[N+](=O)[O-] | x | n | n | n | x | n | x | x
Cc1ccsc1C(=O)C1CCCN(Cc2c(C)nn(C(C)C)c2C)C1 (configuration not stated) | n | n | n | n | n | n | x | x
COc1ccccc1OCCCn1cc(C=O)c2ccccc21 | n | 18.1 | n | n | n | n | 21.5 | n
CN1CCN(c2ccc([N+](=O)[O-])c3cccnc23)CC1 | -57 | n | n | n | n | n | x | x
N#CCCn1cc(C(=O)Nc2ccc([N+](=O)[O-])cc2)c(-c2ccccc2)n1 | -71 | n | n | n | n | n | x | x
COc1cccc(NC2=NCCCS2)c1 | n | n | n | n | n | n | x | x
COc1ccc(SCC2CN(C)CCC2c2ccc(F)cc2)cc1 (configuration not stated) | n | x | x | n | 67 | x | x | x
COc1ccc(N2C(=O)NC(=O)/C(=C\c3cn(C)c4ccccc34)C2=O)cc1 | n | 27.9 | n | n | n | n | n | n
O=C1C2CCN(CC2)C1Cc1ccc(OCc2ccccc2)cc1 (configuration not stated) | n | n | n | n | n | n | x | x
CCn1nc(/C=C/c2ccccc2)nc2c(=O)n(C)c(=O)nc1-2 | x | 85.2 | n | x | x | n | 96.2 | 87.7
CC(=O)O[C@H]1CC[C@@]2(C)[C@H](C1)C(=O)C[C@H]1[C@@H]3CC[C@@H]4[C@@H](CN5C[C@@H](C)CC[C@H]5[C@@]4(C)O)[C@@H]3C[C@@H]12 | n | n | n | n | n | n | x | x
CC1CN=C(NC(C)c2ccccc2)S1 (configuration not stated) | n | 17.2 | n | n | n | n | n | n
c1ccc(CNC2=NCCS2)cc1 | n | n | n | n | n | n | x | x
CN(C)C(=O)Oc1ccc(-c2cn3cc(Cl)ccc3n2)cc1 | n | 32.5 | n | n | n | n | 33.6 | 21.4
Cc1cccc(-n2c(C)nc3ccc(Cl)cc3c2=O)c1 | n | n | n | n | n | n | x | x
Cc1cccn2c(=O)c3c(nc12)N1CCC(Cc2ccccc2)CC1C1(C3)C(=O)N(C)C(=O)N(C)C1=O (configuration not stated) | n | n | n | n | 56.4 | n | x | x
COc1ccc(-c2nc3ccccc3c(=O)n2-c2cccnc2)cc1 | -68.8 | n | n | n | n | n | x | x
Cc1ccc(OCCOc2cccc(C=C3C(=O)NC(=O)NC3=O)c2)cc1 | n | 30.4 | n | n | n | n | 44.6 | 14.3
CC/C(=N\NC(=O)c1ccccc1)c1c(O)n(C2CCCCC2)c(=O)[nH]c1=O | n | n | n | n | n | n | x | x
CCOc1cccc(N2C(=O)/C(=C/c3ccco3)C(=O)NC2=S)c1 | n | 32.2 | n | 60.6 | n | n | n | 18.7
NC(=S)c1cn(C2OC(CO)C(O)C2O)c2ncnc(N)c12 (configuration not stated) | -67.3 | n | n | n | n | n | x | x
SMILES | HSF1 inhib | HSP90 refold inh | DNA FID counter | core dimer inh | HSF-1 act | NS3 helicase inh | HSP90 inh confirm | luciferase ctr
C=C1[C@H]2C[C@H]3[C@H]4N5C[C@]6(C)CCC[C@]47[C@H]([C@H]2O)[C@]3(C[C@]5(O)[C@H]67)[C@@H]1O | n | x | x | n | n | x | x | x
COc1ccc(C)cc1NC1=NC(C)(C)CS1 | n | n | n | n | n | n | x | x
ClC(Cl)=C(c1ccc(Cl)cc1)c1ccc(Cl)cc1 | x | x | x | n | x | x | x | x
COc1cc(C(c2c(C)[nH]n(-c3ccccc3)c2=O)c2c(C)[nH]n(-c3ccccc3)c2=O)cc(OC)c1OC | n | 55.7 | n | n | 55.2 | n | n | n
O=C(CCS(=O)(=O)c1ccc(Br)cc1)N1CCC2(CC1)OCCO2 | x | 77.7 | n | n | x | n | n | n
O=C(NC1CCCCC1)Oc1cc2oc(=O)sc2cc1Cl | n | 17.7 | n | n | n | n | n | n
O=C1NC(=O)C(CCc2ccncc2)(CCc2ccncc2)C(=O)N1Cc1ccccc1 | -71 | n | n | n | n | n | x | x
C[C@H]1CCCC(=O)CCC/C=C/c2cc(O)cc(O)c2C(=O)O1 | n | n | n | n | n | n | x | x
CN1CCCN(c2ccc([N+](=O)[O-])nc2)CC1 | n | n | n | n | n | n | x | x
O=C(c1ccc(CS(=O)(=O)c2ccc(Br)cc2)o1)N1CCC2(CC1)OCCO2 | n | n | n | n | n | n | x | x
CC(=O)OC(C)(C)/C=C/C(=O)C(C)(O)C1[C@H](O)C[C@@]2(C)C3CC=C4C(CC[C@@H](O)C4(C)C)[C@]3(CO)C(=O)C[C@]12C (some centres not stated) | -52 | n | n | n | n | n | x | x
CN/C=C(/Cl)P(=O)(OC(C)C)OC(C)C | n | x | x | n | n | x | x | x
Cc1cnc(NC(=O)CN2CCCCC2)s1 | n | n | n | n | n | n | x | x
CCOC(=O)C1CCN(/C=C2/C(=O)NC(=O)N(c3ccc(OCC)cc3)C2=O)CC1 | x | 23.7 | n | n | x | n | n | n
COc1ccc(-n2c(-c3ccccc3[N+](=O)[O-])nc3ccccc3c2=O)cc1 | n | n | n | x | n | n | x | x
COc1cc(C)cc2oc(=O)c(CC(=O)N3C[C@H]4C[C@@H](C3)c3cccc(=O)n3C4)c(C)c12 | n | n | n | n | n | n | x | x
CCOC(=O)c1ccc(N=C(C)c2c(O)[nH]c(=O)[nH]c2=O)cc1 | -63 | n | n | n | n | n | x | x
CCn1c(O)c(C=Nc2ccc(N3CCOCC3)c(Br)c2)c(=O)n(CC)c1=S | -67.0 | n | n | n | n | n | x | x
O=c1[nH]c(=S)[nH]c(O)c1/C=N/N1CCOCC1 | n | n | n | n | n | n | x | x
